Measurements from ChEMBL document CHEMBL3271964, “Synthesis and biological activity of new 2-nitroimidazole derivatives” (J Med Chem, 1978).
In brackets after ≈: the same amount, converted by molar mass. Activity calls are given as the source filed them.

Experiments:
[1] = system: Mycoplasmoides gallisepticum; assay: Antimicrobial activity against Mycoplasma gallisepticum S6 Weybridge by broth dilution method; format: functional
Trichomonas vaginalis [2] = assay: Antimicrobial activity against Trichomonas vaginalis infected in po dosed mouse; format: functional
In short: (§1)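 Mice infected subcutaneously, then dosed orally. Vehicle depended on compound: suspension in aqueous 0.75% sodium carboxymethylcellulose, DMF-H₂O, DMF-phosphate buffer pH 7.38, or water. ED₅₀ determined, with metronidazole run in parallel. The relative value is ED₅₀ (test) / ED₅₀ (metronidazole).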

Clostridium perfringens = assay: Antimicrobial activity against Clostridium perfringens ISS 30543 by broth dilution method; format: functional
[3] = Therapeutic index, ratio of LD50 for po dosed mouse to ED50 for Trichomonas vaginalis infected in po dosed mouse; format: organism-based; conditions: in vivo, read-out: Ratio LD50/ED50
In short: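 Ratio of two mouse values, both dosed orally. The LD50 comes from acute toxicity, with compounds suspended in aqueous 0.5% Methocel 90-HG. The ED50 comes from subcutaneous T. vaginalis infection treated orally. The ED50 vehicle varied by compound: suspension in aqueous 0.75% sodium carboxymethylcellulose, DMF-H2O, DMF-phosphate buffer pH 7.38, or H2O.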

Trichomonas vaginalis [4] = assay: Antimicrobial activity against Trichomonas vaginalis by broth dilution method; format: functional
Streptococcus pyogenes = assay: Antimicrobial activity against Streptococcus pyogenes C 203 by microtitre method; format: functional
Staphylococcus aureus = assay: Antimicrobial activity against Staphylococcus aureus Tour by microtitre method; format: functional
[5] = Acute toxicity in po dosed mouse; format: organism-based; conditions: in vivo
In short: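 Acute toxicity in mice by the oral route. Compounds were given as suspensions in aqueous 0.5% Methocel 90-HG.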

Trichomonas vaginalis [6] = assay: Antimicrobial activity against Trichomonas vaginalis infected in po dosed mouse relative to metronidazole; format: functional; in short: as §1
Mus musculus [7] = assay: Toxicity in CF1 mouse assessed as change in sleeping time at 1 mg/kg, po administered 30 mins prior to hexobarbital sodium challenge relative to vehicle-treated control; format: organism-based; parameters: dose 1 mg/kg, route oral; conditions: in vivo, 0.5 h
Mus musculus [8] = assay: Toxicity in CF1 mouse assessed as reduction in curiosity at 10 to 600 mg/kg, po by Irwin test; format: organism-based; parameters: dose 10-600 mg/kg, route oral; conditions: in vivo
In short: (§2)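 Irwin observational method in male CF1 mice (19–22 g). Oral dosing of a suspension in 0.5% Methocel 90-HG at 10 mL/kg, up to 600 mg/kg; controls received saline. Directly observable behavioural and autonomic changes were scored, with the threshold dose for onset recorded.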

Mus musculus [9] = assay: Toxicity in CF1 mouse assessed as reduction in body tone at 10 to 600 mg/kg, po by Irwin test; format: organism-based; parameters: dose 10-600 mg/kg, route oral; conditions: in vivo; in short: as §2
Mus musculus [10] = assay: Toxicity in CF1 mouse assessed as cyanosis at 10 to 600 mg/kg, po by Irwin test; format: organism-based; parameters: dose 10-600 mg/kg, route oral; conditions: in vivo; in short: as §2
Mus musculus [11] = assay: Toxicity in CF1 mouse assessed as reduction in heart rate at 10 to 600 mg/kg, po by Irwin test; format: organism-based; parameters: dose 10-600 mg/kg, route oral; conditions: in vivo; in short: as §2
Mus musculus [12] = assay: Toxicity in CF1 mouse assessed as reduction in opening of eyelid at 10 to 600 mg/kg, po by Irwin test; format: organism-based; parameters: dose 10-600 mg/kg, route oral; conditions: in vivo; in short: as §2
Mus musculus [13] = assay: Toxicity in CF1 mouse assessed as flaccid paralysis at 600 mg/kg, po by Irwin test; format: organism-based; parameters: dose 600 mg/kg, route oral; conditions: in vivo; in short: as §2
Mus musculus [14] = assay: Toxicity in CF1 mouse assessed as change in sleeping time at 300 mg/kg, po administered 30 mins prior to hexobarbital sodium challenge relative to vehicle-treated control; format: organism-based; parameters: dose 300 mg/kg, route oral; conditions: in vivo, 0.5 h
In short: (§3)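 Male CF1 mice (19–22 g), groups of 30, given oral doses as a 0.5% Methocel 90-HG suspension at 10 mL/kg; saline controls (90 animals). Hexobarbital sodium 75 mg/kg ip given 30 min later, at 25–26 °C. Sleeping time given as mean ± SE and as % change vs controls; Dunnett's t test.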

Mus musculus [15] = assay: Inhibition of strychine sulfate/pentetrazole-induced death in CF1 mouse at 300 to 600 mg/kg, po administered 60 mins prior to strychine sulfate/pentetrazole challenge; format: functional, organism-based
Mus musculus [16] = assay: Toxicity in CF1 mouse assessed as ataxia at 10 to 600 mg/kg, po by Irwin test; format: organism-based; parameters: dose 10-600 mg/kg, route oral; conditions: in vivo; in short: as §2
Mus musculus [17] = assay: Toxicity in CF1 mouse assessed as reduction in spontaneous activity at 10 to 600 mg/kg, po by Irwin test; format: organism-based; parameters: dose 10-600 mg/kg, route oral; conditions: in vivo; in short: as §2
Mus musculus [18] = assay: Toxicity in CF1 mouse assessed as reduction in respiratory rate at 10 to 600 mg/kg, po by Irwin test; format: organism-based; parameters: dose 10-600 mg/kg, route oral; conditions: in vivo; in short: as §2
Mus musculus [19] = assay: Toxicity in CF1 mouse assessed as change in sleeping time at 600 mg/kg, po administered 30 mins prior to hexobarbital sodium challenge relative to vehicle-treated control; format: organism-based; parameters: dose 600 mg/kg, route oral; conditions: in vivo, 0.5 h; in short: as §3

Row | SMILES | MIC [1] [µg/mL] | ED50 (Trichomonas vaginalis [2]) [mg/kg] | MIC (Clostridium perfringens) [µg/mL] | selectivity ratio [3] | MIC (Trichomonas vaginalis [4]) [µg/mL] | MIC (Streptococcus pyogenes) [µg/mL] | MIC (Staphylococcus aureus) [µg/mL] | LD50 [5] [mg/kg] | Ratio ED50 (Trichomonas vaginalis [6]) | also measured
1 | O=[N+]([O-])c1cncn1CCN1CCOCC1 [NIMORAZOLE] | > 300 | 37.9 | 0.6 (≈ 2.65 µM) | 40 | 12.5 (≈ 55.3 µM) | > 300 | > 300 | 1530 | 4.66 | 
2 | CN(C)CCCN1c2ccccc2Sc2ccc(Cl)cc21.Cl [CHLORPROMAZINE HYDROCHLORIDE] |  |  |  |  |  |  |  |  |  | Activity (Mus musculus [7]): 57.7%
3 | Cn1c(C(C)(C)OC(=O)NN)cnc1[N+](=O)[O-] | 25 (≈ 103 µM) | 4.67 | 3.1 (≈ 12.7 µM) | 141 | 100 (≈ 411 µM) | 100 (≈ 411 µM) | > 100 | 660 | 0.33 | 
4 | Cn1c(C(C)(C)OC(=O)Nc2ccccc2)cnc1[N+](=O)[O-] | 25 (≈ 82.2 µM) | 28.8 | 3.1 (≈ 10.2 µM) |  | 100 (≈ 329 µM) | > 100 | > 100 |  | 2.88 | 
5 | Cn1c(C(C)(C)O)cnc1[N+](=O)[O-] | 40 (≈ 216 µM) | 1.65 | 25 (≈ 135 µM) | 423 | 25 (≈ 135 µM) | > 300 | 100 (≈ 540 µM) |  | 0.28 | 
6 | Cc1ncc([N+](=O)[O-])n1CCO [METRONIDAZOLE] | > 300 |  | 0.6 (≈ 3.51 µM) | 658 | 5 (≈ 29.2 µM) | > 300 | > 300 |  |  | Activity (Mus musculus [8]): Toxic; Activity (Mus musculus [9]): Toxic; Activity (Mus musculus [10]): Toxic; Activity (Mus musculus [11]): Toxic; Activity (Mus musculus [12]): Toxic; Activity (Mus musculus [13]): Toxic; Activity (Mus musculus [14]): 29.2%; inhibition (Mus musculus [15]): Active; Activity (Mus musculus [16]): Toxic; Activity (Mus musculus [17]): Toxic; Activity (Mus musculus [18]): Toxic; Activity (Mus musculus [19]): 55.9%
